Active and inactive are the calls of the source. The calls are words filed in the database; no cut-off is given here.
How the values were obtained:
[1] = system: Huh-7; assay: Effect on HDAC2 protein expression in human Huh-7 cells at 0.6 to 10 uM incubated for 24 hrs by immunoblot analysis; assay type: functional, cell-based; conditions: dose 0.6-10 µM
Procedure, shortened: (§1)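 Huh7 or HepG2 cells exposed to the indicated concentrations for 24 h. Lysates prepared in RIPA buffer with phosphatase inhibitors (10 mM Na3VO4, 1 mM NaF, 5 mM NaPPi) and protease inhibitor cocktail; protein quantified by Bio-Rad assay. HDAC1 and HDAC2 detected by immunoblot, with GAPDH as loading control.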

[2] = system: HepG2; assay: Antiproliferative activity against human HepG2 cells assessed as inhibition of cell growth incubated for 72 hrs by Alamar blue assay; assay type: functional, cell-based; conditions: dose 0.3-80 µM
Procedure, shortened: (§2)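 Cells seeded in 96-well plates and exposed to a range of drug concentrations for 72 h; Alamar Blue added for a further 4 h. Viable cells expressed as percentage of solvent-treated control; means ± SD, n = 3. Cells kept in DMEM with 10% FBS, 2 mM L-glutamine, 0.1 mM non-essential amino acids and antibiotics at 37 °C in humidified CO2.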

[3] = system: HepG2; assay: Inhibition of colony formation in human HepG2 cells after 10 days by crystal violet staining based assay; assay type: functional, cell-based; conditions: dose 0.6-10 µM, time 10.0 day
Procedure, shortened: (§3)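 Cells seeded at 1 × 10⁴ per well overnight in six-well plates, then exposed to the specified drug concentrations for 10 days at 37 °C in 5% CO2. Surviving colonies stained with crystal violet and counted; means ± SD, n = 3.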

[4] = Drug uptake in NOD-SCID mouse assessed as compound level in liver tissue at 25 mg/kg, po treated for 30 days; conditions: in vivo, 720 h
[5] = system: Huh-7; assay: Reduction in MYC protein expression in tumor of mouse xenografted with human Huh-7 cells at 10 to 25 mg/kg, po treated for 30 days; assay type: functional, organism-based; conditions: dose 10-25 mg/kg, time 30.0 day
Procedure, shortened: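 Tumors taken from Huh7 xenografted nude mice dosed orally every day at 10 or 25 mpk. Tumor lysates prepared in RIPA buffer containing phosphatase and protease inhibitors. MYC and GNMT detected by immunoblot with β-actin as loading control; n = 6 mice per group.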

[6] = system: HepG2; assay: Effect on HDAC2 protein expression in human HepG2 cells at 0.6 to 10 uM incubated for 24 hrs by immunoblot analysis; assay type: functional, cell-based; conditions: dose 0.6-10 µM; procedure, shortened: as §1
[7] = system: Huh-7; assay: Increase in p21 expression in human Huh-7 cells at 0.6 to 10 uM incubated for 24 hrs by qRT-PCR analysis; conditions: dose 0.6-10 µM
[8] = biological target: T1, Glycine N-methyltransferase (Homo sapiens) (UniProt Q14749); assay: Induction of GNMT in human H7GPL cells assessed as fold increase in promoter-driven luciferase reporter expression at 10 uM measured after 24 hrs by luminescence assay relative to control; assay type: cell-based; conditions: filed as activator
T1 sequence (whole entry): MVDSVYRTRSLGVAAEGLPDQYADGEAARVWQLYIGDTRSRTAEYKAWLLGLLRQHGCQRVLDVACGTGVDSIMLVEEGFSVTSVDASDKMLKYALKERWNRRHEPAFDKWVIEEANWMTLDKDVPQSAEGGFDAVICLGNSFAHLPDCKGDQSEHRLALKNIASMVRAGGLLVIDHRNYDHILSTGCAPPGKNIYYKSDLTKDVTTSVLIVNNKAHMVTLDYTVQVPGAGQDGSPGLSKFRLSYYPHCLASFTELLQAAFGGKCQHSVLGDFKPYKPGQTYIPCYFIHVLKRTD

[9] = biological target: T1, Glycine N-methyltransferase (Homo sapiens); assay: Induction of GNMT in human H7GPL cells assessed as fold increase in promoter-driven luciferase reporter expression at 2.5 uM measured after 24 hrs by luminescence assay relative to control; assay type: cell-based; conditions: filed as activator
Procedure, shortened: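 H7GPL cells (Huh7 carrying a stable lentiviral GNMT promoter–luciferase reporter, kept in 1 μg/mL puromycin) treated with compound for 24 h, then luciferase measured. Luciferase activity normalised to cell viability and expressed as fold over solvent control; means ± SD, n = 3.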

[10] = Toxicity in NOD-SCID mouse assessed as organ morphology at 10 to 25 mg/kg, po treated for 30 days; assay type: organism-based; conditions: in vivo, 720 h, dose 10-25 mg/kg, time 30 day
Procedure, shortened: (§4)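 Huh7 cells (1 × 10⁶) were injected subcutaneously into the right flank of five- to six-week-old female mice. Once tumours were palpable, mice were randomised and dosed orally every day for 30 days at 10 or 25 mpk, with vehicle and sorafenib (25 mpk) groups alongside. Survival, body weight, liver function tests and organ morphology were monitored during treatment.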

[11] = system: HepG2; assay: Inhibition of MYC mRNA expression in human HepG2 cells at 0.6 to 10 uM incubated for 24 hrs by immunoblot analysis; assay type: functional, cell-based; conditions: dose 0.6-10 µM, in the assay text read “qRT-PCR analysis” for “immunoblot analysis”
Procedure, shortened: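 Huh7 or HepG2 cells treated with the indicated concentrations for 24 h. Myc mRNA measured by qRT-PCR and expressed as fold over solvent control; means ± SD, n = 3.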

[12] = system: Huh-7; assay: Antiproliferative activity against human Huh-7 cells assessed as inhibition of cell growth incubated for 72 hrs by Alamar blue assay; assay type: functional, cell-based; conditions: dose 0.3-80 µM; procedure, shortened: as §2
[13] = system: HepG2; assay: Effect on HDAC1 protein expression in human HepG2 cells at 0.6 to 10 uM incubated for 24 hrs by immunoblot analysis; assay type: functional, cell-based; conditions: dose 0.6-10 µM; procedure, shortened: as §1
[14] = system: Huh-7; assay: Inhibition of colony formation in human Huh-7 cells after 10 days by crystal violet staining based assay; assay type: functional, cell-based; conditions: dose 0.6-10 µM, time 10.0 day; procedure, shortened: as §3
[15] = system: Hep 3B2; assay: Antiproliferative activity against human Hep3B cells assessed as inhibition of cell growth incubated for 72 hrs by Alamar blue assay; assay type: functional, cell-based; conditions: dose 0.3-80 µM; procedure, shortened: as §2
[16] = Toxicity in NOD-SCID mouse assessed as body weight at 10 to 25 mg/kg, po treated for 30 days; assay type: organism-based; conditions: in vivo, 720 h, dose 10-25 mg/kg, time 30 day; procedure, shortened: as §4
[17] = Toxicity in NOD-SCID mouse assessed as survival at 10 to 25 mg/kg, po treated for 30 days; assay type: organism-based; conditions: in vivo, 720 h, dose 10-25 mg/kg, time 30 day; procedure, shortened: as §4
[18] = Toxicity in NOD-SCID mouse assessed as liver function at 10 to 25 mg/kg, po treated for 30 days; assay type: organism-based; conditions: in vivo, 720 h, dose 10-25 mg/kg, time 30 day; procedure, shortened: as §4
[19] = system: Huh-7; assay: Effect on HDAC1 protein expression in human Huh-7 cells at 0.6 to 10 uM incubated for 24 hrs by immunoblot analysis; assay type: functional, cell-based; conditions: dose 0.6-10 µM; procedure, shortened: as §1
[20] = system: Huh-7; assay: Antitumor activity against human Huh-7 cells xenografted in mouse tumor model assessed as reduction in tumor volume at 10 to 25 mg/kg, po treated for 30 days; assay type: functional, organism-based; conditions: dose 10-25 mg/kg, time 30.0 day
Procedure, shortened: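 Huh7 xenografts (1 × 10⁶ cells s.c., right flank) in female Balb/c nude mice aged 5–6 weeks. After tumors became palpable, mice were randomised and dosed orally every day at 10 or 25 mpk, or solvent; sorafenib 25 mpk as comparator. Caliper monitoring of tumor growth over about 4 weeks; mean ± SE, n = 6.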

[21] = biological target: T1, Glycine N-methyltransferase (Homo sapiens); assay: Induction of GNMT in human H7GPL cells assessed as fold increase in promoter-driven luciferase reporter expression measured after 24 hrs by luminescence assay relative to control; assay type: cell-based; conditions: filed as activator, dose 0.15-10 µM
[22] = Cytotoxicity against human H7GPL cells at 10 uM measured after 72 hrs by MTS assay; assay type: toxicity, cell-based
Procedure, shortened: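 H7GPL-1 cells seeded at 3 × 10³ per well overnight, then exposed to 10 μM compound for 72 h. Medium replaced with MTS/PMS reagent (20:1) and incubated 1.5 h at 37 °C in 5% CO2; absorbance read at 490 nm. Viability expressed relative to control, where 100% means no cytotoxicity.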

[23] = system: Huh-7; assay: Induction of GNMT protein expression in human Huh-7 cells at 2.5 uM measured after 24 hrs; assay type: functional, cell-based
[24] = system: Huh-7; assay: Induction of GNMT mRNA expression in human Huh-7 cells at 2.5 uM measured after 24 hrs by qRT-PCR analysis; assay type: functional, cell-based
Procedure, shortened: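 Huh7 cells exposed to 2.5 μM for 24 h, then RNA harvested. GNMT mRNA quantified by qRT-PCR, normalised to an internal control and expressed as fold over solvent control; means ± SD, n = 3.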

[25] = system: Huh-7; assay: Antitumor activity against human Huh-7 cells xenografted in mouse tumor model assessed as inhibition of tumor growth at 25 to 300 mg/kg, po treated for 30 days; assay type: functional, organism-based; conditions: dose 25-300 mg/kg, time 30.0 day
Procedure, shortened: (§5)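 Female Balb/c nude mice, 5–6 weeks old, injected subcutaneously in the right flank with 1 × 10⁶ Huh7 cells. Once tumors were palpable, animals were randomised and dosed orally every day for 30 days at 25, 100 or 300 mpk, or vehicle; sorafenib 25 mpk as reference group. Tumors measured by caliper throughout; body weight recorded during treatment.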

[26] = Toxicity in mouse xenografted with human Huh-7 cells assessed as body weight at 25 to 300 mg/kg, po treated for 30 days; assay type: organism-based; conditions: in vivo, 720 h, dose 25-300 mg/kg, time 30 day; procedure, shortened: as §5

Structure (SMILES)	fold change (FC) [8]	fold change (FC) [9]	also measured
C/C(=N\NC(=O)c1cccnc1N)c1ccccn1	8.26	11.1	Activity [1]: inactive; Activity [2]: Dose-Dependent Effect; inhibition [3]: Dose-Dependent Effect; Drug uptake [4]: Active; Activity [5]: Active; Activity [6]: inactive; Activity [7]: Active; Activity [10]: Non-Toxic; inhibition [11]: Active; Activity [12]: Dose-Dependent Effect; Activity [13]: inactive; inhibition [14]: Dose-Dependent Effect; Activity [15]: Dose-Dependent Effect; Activity [16]: Non-Toxic; Activity [17]: Non-Toxic; Activity [18]: Non-Toxic; Activity [19]: inactive; inhibition [20]: Active
c1ccc(-n2ncc3c(N4CCC5(CC4)OCCO5)ncnc32)cc1	–	–	Activity [22]: Non-Toxic
O=C(NN=C(c1ccccn1)c1ccccn1)c1cc2ccccc2cc1O	5.94	7.56	–
O=C(N/N=C/c1ccc[nH]1)c1cc2ccccc2cc1O	1.56	1.19	–
O=C(N/N=C/c1ccco1)c1cc2ccccc2cc1O	1.04	1.22	–
O=C(N/N=C/c1cccs1)c1cc2ccccc2cc1O	1.36	0.12	–
COc1ccc(/C(C)=N/NC(=O)c2cc3ccccc3cc2O)cc1	0.9	1.2	–
C/C(=N\NC(=O)c1cc2ccccc2cc1O)c1ccc([N+](=O)[O-])cc1	0.9	1.01	–
c1ccc(OCc2nc3ccccc3s2)cc1 [2-(PHENOXYMETHYL)BENZOTHIAZOLE]	–	–	Activity [22]: Non-Toxic
O=C(N/N=C/c1ccc2ccccc2n1)c1cc2ccccc2cc1O	1.01	1.11	–
O=C(N/N=C/c1ccccn1)c1cc2ccccc2cc1O	1.09	1.79	–
Cc1ccc(COc2ccc3ccc(=O)oc3c2)cc1	–	–	Activity [22]: Non-Toxic

Further lines, with some results ahead:

fold change (FC) [8]	fold change (FC) [9]	Structure (SMILES)	also measured
–	6.7	C/C(=N\NC(=O)c1cc2ccccc2cc1O)c1ccccn1	Activity [21]: Dose-Dependent Effect; Activity [22]: Non-Toxic; Activity [23]: Active; Activity [24]: Active; inhibition [25]: Active; Activity [26]: Non-Toxic
1.37	1.16	C/C(=N\NC(=O)c1cc2ccccc2cc1O)c1ccccc1	–
6.96	0.59	C/C(=N\NC(=O)c1ccccc1)c1ccccn1	–
1.14	4.7	O=C(NN=C(c1ccccn1)c1ccccn1)c1ccc(O)cc1O	–
5.86	4.55	O=C(NN=C(c1ccccn1)c1ccccn1)c1ccccc1O	–
11	0.93	C/C(=N\NC(=O)c1ccccc1N)c1ccccn1	–
1.04	1.22	C/C(=N\NC(=O)c1cc2ccccc2cc1O)c1ccc[nH]1	–
0.99	3.31	C/C(=N\NC(=O)c1cc2ccccc2cc1O)c1ccc2ccccc2n1	–
6.66	13.3	C/C(=N\NC(=O)c1cccc(O)c1)c1ccccn1	–
1.5	4.88	C/C(=N\NC(=O)c1ccc(O)cc1O)c1ccccn1	–
1.42	1.24	C/C(=N\NC(=O)c1cc2ccccc2cc1O)c1cccs1	–
1.15	1.33	C/C(=N\NC(=O)c1cc2ccccc2cc1O)c1cccnc1	–
0.88	1.4	O=C(N/N=C/c1ccccn1)c1ccccc1O	–
11	0.61	C/C(=N\NC(=O)c1c(O)cccc1O)c1ccccn1	–
9.79	0.38	C/C(=N\NC(=O)c1ccccc1O)c1ccccn1	–
1.31	1.72	COc1ccccc1C(=O)N/N=C(\C)c1ccccn1	–
1.18	1.42	C/C(=N\NC(=O)c1cc2ccccc2cc1O)c1ccco1	–

— ChEMBL document CHEMBL5226313, “Discovery of an Orally Efficacious MYC Inhibitor for Liver Cancer Using a GNMT-Based High-Throughput Screening System and Structure-Activity Relationship Analysis” (J Med Chem, 2021)
